Reference: ChEMBL document CHEMBL1155225, “Investigation of functionally liver selective glucokinase activators for the treatment of type 2 diabetes” (J Med Chem, 2009)
Activity calls are given as the source filed them. The calls are words filed in the database; no cut-off is given here.

Assays:
[1] = target: T1, Hexokinase-4 (Homo sapiens) (UniProt P35557); assay: Activation of His-tagged human recombinant liver glucokinase expressed in Escherichia coli BL21 (DE3) assessed as drug level required for half-maximal activation; format: single protein
T1 sequence (whole entry): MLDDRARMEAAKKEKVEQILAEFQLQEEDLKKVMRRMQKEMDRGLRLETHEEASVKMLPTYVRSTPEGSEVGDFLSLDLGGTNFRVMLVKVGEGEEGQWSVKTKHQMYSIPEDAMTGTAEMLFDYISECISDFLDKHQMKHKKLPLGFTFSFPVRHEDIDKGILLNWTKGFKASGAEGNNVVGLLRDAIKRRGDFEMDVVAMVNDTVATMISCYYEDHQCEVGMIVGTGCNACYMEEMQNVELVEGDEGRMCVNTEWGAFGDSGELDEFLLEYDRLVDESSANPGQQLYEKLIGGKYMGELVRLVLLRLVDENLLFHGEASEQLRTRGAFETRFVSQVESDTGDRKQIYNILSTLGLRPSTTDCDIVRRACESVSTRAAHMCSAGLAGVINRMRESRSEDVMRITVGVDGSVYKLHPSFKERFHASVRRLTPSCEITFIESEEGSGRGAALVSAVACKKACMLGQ
Outline: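 Recombinant human liver GK (aa 17-466), His-tagged, expressed in E. coli BL21 Star (DE3), nickel affinity purified, tag cleaved (GPGSM left), then anion exchange and gel filtration to >95%.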

[2] = target: T2, Hexokinase-4 (Rattus norvegicus) (UniProt P17712); assay: Activation of glucokinase-mediated of glucose phosphorylation in Sprague-Dawley rat hepatocytes assessed as release of [3H]H2O from [2-3H]glucose at 30 uM after 3 hrs; format: cell-based; details: Hepatocyte
T2 sequence (whole entry): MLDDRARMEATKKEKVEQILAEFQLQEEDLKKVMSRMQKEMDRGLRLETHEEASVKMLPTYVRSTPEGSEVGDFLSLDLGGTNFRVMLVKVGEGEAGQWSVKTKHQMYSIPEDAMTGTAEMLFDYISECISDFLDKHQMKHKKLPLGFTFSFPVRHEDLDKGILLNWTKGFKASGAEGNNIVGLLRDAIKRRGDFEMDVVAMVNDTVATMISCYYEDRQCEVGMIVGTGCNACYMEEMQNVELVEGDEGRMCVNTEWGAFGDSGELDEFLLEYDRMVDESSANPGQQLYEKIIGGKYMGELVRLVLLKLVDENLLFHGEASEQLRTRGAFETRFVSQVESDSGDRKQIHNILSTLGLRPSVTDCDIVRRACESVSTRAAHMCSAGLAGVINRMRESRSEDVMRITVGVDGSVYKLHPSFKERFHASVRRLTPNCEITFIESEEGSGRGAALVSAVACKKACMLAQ
Outline: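 Hepatocytes from overnight-fasted male Sprague-Dawley rats by collagenase perfusion, cultured 16-20 h at 37 °C, 5% CO2 in serum-free DMEM with 5 mM glucose plus dexamethasone. Preincubated 3 h at 37 °C in serum-free DMEM, 5 mM glucose, with DMSO or 30 μM compound, then 30 min with [2-3H]glucose. Medium collected into 0.1 M HCl; detritiated glucose (nmol/h per 10^6 cells) as % increase over vehicle; quadruplicate, mean ± SEM, Student's t test.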

[3] = Metabolic stability in human liver microsomes assessed as half life; format: ADME, Microsome
Outline: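 Compound incubated at 1 μM with human liver microsomes plus selected cofactors (NADPH, UDPGA); clearance followed at 4 time points as % test compound remaining, giving half-life.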

[4] = Permeability at 5 to 10 uM at pH 4, 6.8 and 8 by PAMPA; details: pH 4, 6.8, 8, 10 µM
Mus musculus = assay: Reduction in glucose excursion in C57BL/6 mouse at 50 mg/kg, po in microemulsion administered 30 mins before glucose challenge measured at 4 hrs postdose by oral glucose tolerance test; format: functional, organism-based; set-up: dose 50 mg/kg; details: C57BL6
Outline: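 C57BL6 mice grouped by matched 0-h plasma glucose; compound given by oral gavage (5 mL/kg) at 50 mg/kg (or 72 mg/kg) in microemulsion (Cremophor RH40, corn oil-monodiglyceride, propylene glycol, ethanol; diluted 2:3 with water) or in water; oral glucose 1 g/kg 30 min later. Blood sampled at 0.5, 1, 2 and 4 h post-dosing for glucose (meter) and insulin; % reduction from control.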

Row | Compound | Activity [1] | Activity [2] | half-life [3] | logPm [4] | Activity (Mus musculus)
1 | CCN(CC)S(=O)(=O)c1ccc(C(CC2CCCC2)C(=O)Nc2nc3ccc(OC)nc3s2)cc1 (stereo not given) | 42 nM | 345% | 5.8 min | -5.9 | –
2 | COc1ccc2nc(NC(=O)C(CC3CCCC3)c3ccc(S(=O)(=O)NC4CC4)cc3)sc2n1 (stereo not given) | 266 nM | – | 19.5 min | -5.2 | –
3 | COc1ccc2nc(NC(=O)C(CC3CCCC3)c3ccc(S(=O)(=O)NCc4ccccc4)cc3)sc2n1 (stereo not given) | 726 nM | 32% | – | – | –
4 | COc1ccc2nc(NC(=O)C(CC3CCCC3)c3ccc(S(=O)(=O)Nc4ccccc4)cc3)sc2n1 (stereo not given) | 583 nM | – | – | -3.8 | –
5 | COc1ccc2nc(NC(=O)C(CC3CCCC3)c3ccc(S(=O)(=O)N4CCCCC4)cc3)sc2n1 (stereo not given) | 66 nM | 230% | 6.2 min | -5.2 | –
6 | CCCC(=O)NS(=O)(=O)c1ccc(C(CC2CCCC2)C(=O)Nc2nc3ccc(OC)nc3s2)cc1 (stereo not given) [listing 1 of 2 here] | – | – | 2.2 min | -4.4 | –
7 | COc1ccc2nc(NC(=O)C(CC3CCCC3)c3ccc(S(=O)(=O)N(C)Cc4ccco4)cc3)sc2n1 (stereo not given) | 109 nM | 67% | 5.1 min | -5.1 | –
8 | CCC(=O)NS(=O)(=O)c1ccc(C(CC2CCCC2)C(=O)Nc2nc3ccc(OC)nc3s2)cc1 (stereo not given) | – | – | 4.8 min | -4.1 | –
9 | COc1ccc2nc(NC(=O)C(CC3CCCC3)c3ccc(S(=O)(=O)N(C)CCO)cc3)sc2n1 (stereo not given) | 147 nM | – | 10 min | -4.4 | –
10 | COc1ccc2nc(NC(=O)C(CC3CCCC3)c3ccc(S(=O)(=O)N(C)C)cc3)sc2n1 (stereo not given) | 295 nM | 221% | 17.8 min | -3.3 | –
11 | COc1ccc2nc(NC(=O)C(CC3CCCC3)c3ccc(S(=O)(=O)NCc4cccs4)cc3)sc2n1 (stereo not given) | 1450 nM | – | 25.3 min | -5.1 | –
12 | COc1ccc2nc(NC(=O)C(CC3CCCC3)c3ccc(S(=O)(=O)Nc4cccnc4)cc3)sc2n1 (stereo not given) | 323 nM | 219% | – | – | –
13 | COc1ccc2nc(NC(=O)C(CC3CCCC3)c3ccc(S(=O)(=O)N4CCOCC4)cc3)sc2n1 (stereo not given) | 153 nM | 281% | – | – | –
14 | COc1ccc2nc(NC(=O)C(CC3CCCC3)c3ccc(S(=O)(=O)N(C)Cc4nccn4C)cc3)sc2n1 (stereo not given) | 66 nM | – | < 1.5 min | -4.1 | –
15 | CCCC(=O)NS(=O)(=O)c1ccc(C(CC2CCCC2)C(=O)Nc2nc3ccc(OC)nc3s2)cc1 (stereo not given) [listing 2 of 2 here] | – | – | – | – | inactive

Continued, in another order:

Row | Activity [1] | Activity [2] | half-life [3] | logPm [4] | Compound | Activity (Mus musculus)
16 | 302 nM | 78% | 4.8 min | -7 | COc1ccc2nc(NC(=O)C(CC3CCCC3)c3ccc(S(=O)(=O)NC4CCCCC4)cc3)sc2n1 (stereo not given) | –
17 | 489 nM | 411% | – | – | O=C(Nc1nc2cccnc2s1)c1ccccc1 | –
18 | 61 nM | 85% | 15.7 min | -5 | COCCNS(=O)(=O)c1ccc(C(CC2CCCC2)C(=O)Nc2nc3ccc(OC)nc3s2)cc1 (stereo not given) | inactive
19 | 117 nM | – | 9 min | -4.8 | COc1ccc2nc(NC(=O)C(CC3CCCC3)c3ccc(S(=O)(=O)NCCN(C)C)cc3)sc2n1 (stereo not given) | –
20 | 181 nM | – | – | – | CCCCN(CCCC)S(=O)(=O)c1ccc(C(CC2CCCC2)C(=O)Nc2nc3ccc(OC)nc3s2)cc1 (stereo not given) | –
21 | 35 nM | – | – | – | CCCN(CCC)S(=O)(=O)c1ccc(C(CC2CCCC2)C(=O)Nc2nc3ccc(OC)nc3s2)cc1 (stereo not given) | –
22 | 263 nM | – | 26.2 min | -5.4 | COc1ccc2nc(NC(=O)C(CC3CCCC3)c3ccc(S(=O)(=O)N(C)Cc4ccccc4)cc3)sc2n1 (stereo not given) | inactive
23 | 305 nM | – | 13.1 min | -4.5 | COc1ccc2nc(NC(=O)C(CC3CCCC3)c3ccc(S(=O)(=O)NC4CCOCC4)cc3)sc2n1 (stereo not given) | –
24 | 73 nM | – | – | – | COc1ccc2nc(NC(=O)C(CC3CCCC3)c3ccc(S(=O)(=O)N(C(C)C)C(C)C)cc3)sc2n1 (stereo not given) | –
